How the values were obtained:
Assay type in all cases: functional, cell-based
SK-N-SH = assay: Cytotoxicity against human SK-N-SH cells assessed as growth inhibition after 48 hrs by MTT assay
Method in brief: (§1)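 MTT assay in triplicate. Cells were seeded at 10,000 cells/[…] per well in medium with 10% serum and allowed to adhere for 24 h in a humid 5% CO₂ chamber. After 48 h, MTT solution was added and cells were incubated 2 h more. Medium was then removed and DMSO added to dissolve the formazan. IC50 was taken as the concentration giving 50% growth inhibition.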

MDA-MB-231 = assay: Cytotoxicity against human MDA-MB-231 cells assessed as growth inhibition after 48 hrs by MTT assay; conditions: MDA-MB-231, 48 h; method in brief: as §1
A549 = assay: Cytotoxicity against human A549 cells assessed as growth inhibition after 48 hrs by MTT assay; conditions: A549, 48 h; method in brief: as §1

Row | Structure (SMILES) | IC50 (SK-N-SH) | IC50 (MDA-MB-231) | IC50 (A549)
1 | Cc1ccc2c(c1)CN1c3ccc(C)cc3CN2C1N1CCCCC1 | 12.2 µM | 82.4 µM | > 100 µM
2 | Ic1ccc2c(c1)CN1c3ccc(I)cc3CN2C1N1CCOCC1 | > 100 µM | > 100 µM | > 100 µM
3 | CN(C)C1N2Cc3ccccc3N1Cc1ccccc12 | > 100 µM | > 100 µM | > 100 µM
4 | CN(C)C1N2Cc3cc(OCCn4cncn4)ccc3N1Cc1cc(OCCn3cncn3)ccc12 | – | 40.4 µM | –
5 | Cc1ccc2c(c1)CN1c3ccc(C)cc3CN2C1N1CCOCC1 | > 100 µM | > 100 µM | > 100 µM
6 | Cc1ccc2c(c1)CN1c3ccc(C)cc3CN2C1N(C)c1ccccc1 | > 100 µM | 72.3 µM | > 100 µM
7 | COc1cc2c(cc1OC)N1Cc3cc(OC)c(OC)cc3N(C2)C1N(C)C | > 100 µM | 78.1 µM | > 100 µM
8 | CN(C)C1N2Cc3cc(OCCN4CCOCC4)ccc3N1Cc1cc(OCCN3CCOCC3)ccc12 | – | 4.79 µM | –
9 | CN(c1ccccc1)C1N2Cc3cc(Br)ccc3N1Cc1cc(Br)ccc12 | > 100 µM | 14.3 µM | > 100 µM
10 | COc1ccccc1N1CCN(CCOc2ccc3c(c2)CN2CN3Cc3cc(OCCN4CCN(c5ccccc5OC)CC4)ccc32)CC1 | – | 5.8 µM | –
11 | Clc1ccc(C(c2ccccc2)N2CCN(CCOc3ccc4c(c3)CN3CN4Cc4cc(OCCN5CCN(C(c6ccccc6)c6ccc(Cl)cc6)CC5)ccc43)CC2)cc1 (racemic) | – | 57.9 µM | –
12 | c1cn(CCOc2ccc3c(c2)CN2CN3Cc3cc(OCCn4ccnc4)ccc32)cn1 | – | 42.6 µM | –
13 | Brc1ccc2c(c1)CN1c3ccc(Br)cc3CN2C1N1CCCCC1 | > 100 µM | > 100 µM | > 100 µM
14 | c1ccc(CC2CCN(CCOc3ccc4c(c3)CN3CN4Cc4cc(OCCN5CCC(Cc6ccccc6)CC5)ccc43)CC2)cc1 | – | 64.1 µM | –
15 | CC(C)(C)OC(=O)N1CCN(CCOc2ccc3c(c2)CN2CN3Cc3cc(OCCN4CCN(C(=O)OC(C)(C)C)CC4)ccc32)CC1 | – | 5.15 µM | –
16 | COc1cccc2c1C(=O)c1c(O)c3c(c(O)c1C2=O)C[C@@](O)(C(=O)CO)C[C@@H]3O[C@H]1C[C@H](N)[C@H](O)[C@H](C)O1 [DOXORUBICIN] | 8.5 µM | 5.96 µM | 8.05 µM
17 | Fc1ccc(N2CCN(CCOc3ccc4c(c3)CN3CN4Cc4cc(OCCN5CCN(c6ccc(F)cc6)CC5)ccc43)CC2)cc1 | – | 4.82 µM | –
18 | c1ccc(-n2nnnc2SCCOc2ccc3c(c2)CN2CN3Cc3cc(OCCSc4nnnn4-c4ccccc4)ccc32)cc1 | – | > 100 µM | –
19 | CN(C)C1N2Cc3cc(Br)ccc3N1Cc1cc(Br)ccc12 | > 100 µM | > 100 µM | > 100 µM
20 | COc1ccc2c(c1)CN1CN2Cc2cc(OC)ccc21 | > 100 µM | > 100 µM | > 100 µM
21 | Ic1ccc2c(c1)CN1c3ccc(I)cc3CN2C1N1CCCCC1 | > 100 µM | > 100 µM | > 100 µM
22 | c1ncn(CCOc2ccc3c(c2)CN2CN3Cc3cc(OCCn4cncn4)ccc32)n1 | – | > 100 µM | –
23 | Cc1ccc(N(C)C2N3Cc4cc(Br)ccc4N2Cc2cc(Br)ccc23)cc1 | > 100 µM | > 100 µM | > 100 µM
24 | COc1ccc2c(c1)CN1c3ccc(OC)cc3CN2C1N(C)c1ccc(C)cc1 | > 100 µM | 10.7 µM | > 100 µM
25 | COc1ccc2c(c1)CN1c3ccc(OC)cc3CN2C1N(C)C | > 100 µM | > 100 µM | > 100 µM
26 | CC(C)c1ccc2c(c1)CN1c3ccc(C(C)C)cc3CN2C1N(C)C | > 100 µM | 57.5 µM | > 100 µM
27 | c1cc2c(cc1OCCN1CCOCC1)CN1CN2Cc2cc(OCCN3CCOCC3)ccc21 | – | 4.29 µM | –
28 | CN(C)C1N2Cc3cc(OCCn4ccnc4)ccc3N1Cc1cc(OCCn3ccnc3)ccc12 | – | > 100 µM | –
29 | Cc1ccc2c(c1)CN1c3ccc(C)cc3CN2C1N(C)C | > 100 µM | 61.8 µM | > 100 µM
30 | COc1cc2c(cc1OC)N1Cc3cc(OC)c(OC)cc3N(C2)C1N(C)c1ccccc1 | > 100 µM | 86.8 µM | > 100 µM

From ChEMBL document CHEMBL3351670, “Discovery of Tröger's base analogues as selective inhibitors against human breast cancer cell line: design, synthesis and cytotoxic evaluation” (Eur J Med Chem, 2014)
